Measurements from ChEMBL document CHEMBL1123703, “Hydroxamic acid inhibitors of 5-lipoxygenase” (J Med Chem, 1987).

These molecules were tested against T1, Polyunsaturated fatty acid lipoxygenase ALOX12 (Homo sapiens) (UniProt P18054) (assay: Compound was tested for the percent of inhibition against 12-LO at 10 uM).
T1 sequence (whole entry): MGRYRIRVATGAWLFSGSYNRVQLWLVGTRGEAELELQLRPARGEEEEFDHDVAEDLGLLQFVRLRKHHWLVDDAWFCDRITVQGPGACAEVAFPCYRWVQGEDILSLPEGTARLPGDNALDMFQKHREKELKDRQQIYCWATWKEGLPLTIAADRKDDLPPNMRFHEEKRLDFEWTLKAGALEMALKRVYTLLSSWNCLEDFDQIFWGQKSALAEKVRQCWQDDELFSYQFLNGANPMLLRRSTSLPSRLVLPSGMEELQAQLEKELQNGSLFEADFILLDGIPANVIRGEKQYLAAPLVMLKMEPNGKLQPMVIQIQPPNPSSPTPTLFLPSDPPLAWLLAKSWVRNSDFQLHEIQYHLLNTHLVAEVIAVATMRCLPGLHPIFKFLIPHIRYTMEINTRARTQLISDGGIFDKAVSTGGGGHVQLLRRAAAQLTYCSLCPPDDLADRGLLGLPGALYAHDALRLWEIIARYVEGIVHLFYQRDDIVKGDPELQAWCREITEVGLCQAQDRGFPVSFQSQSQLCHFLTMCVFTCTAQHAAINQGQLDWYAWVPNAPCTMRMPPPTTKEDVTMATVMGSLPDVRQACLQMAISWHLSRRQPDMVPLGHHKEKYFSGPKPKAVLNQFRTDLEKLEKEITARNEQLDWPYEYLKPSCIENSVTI
Format: functional
Summary of the method: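 The RBL-1 enzyme was replaced by human platelet 12-lipoxygenase, soybean 15-lipoxygenase or sheep seminal vesicle cyclooxygenase. Reactions were started with radiolabeled arachidonic acid and stopped by acidification and ether extraction. Products were separated by TLC and counted by liquid scintillation, in triplicate. Inhibition was taken from the ratio of product formed with and without inhibitor.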

For `O=C(NO)c1ccc(-c2ccccc2)cc1`, the inhibition was 86%.

These molecules were tested against T2, Polyunsaturated fatty acid 5-lipoxygenase (Rattus norvegicus) (UniProt P12527) (assay: Percent inhibition against RBL-1 5-LO in vitro at 10 uM).
T2 sequence (whole entry): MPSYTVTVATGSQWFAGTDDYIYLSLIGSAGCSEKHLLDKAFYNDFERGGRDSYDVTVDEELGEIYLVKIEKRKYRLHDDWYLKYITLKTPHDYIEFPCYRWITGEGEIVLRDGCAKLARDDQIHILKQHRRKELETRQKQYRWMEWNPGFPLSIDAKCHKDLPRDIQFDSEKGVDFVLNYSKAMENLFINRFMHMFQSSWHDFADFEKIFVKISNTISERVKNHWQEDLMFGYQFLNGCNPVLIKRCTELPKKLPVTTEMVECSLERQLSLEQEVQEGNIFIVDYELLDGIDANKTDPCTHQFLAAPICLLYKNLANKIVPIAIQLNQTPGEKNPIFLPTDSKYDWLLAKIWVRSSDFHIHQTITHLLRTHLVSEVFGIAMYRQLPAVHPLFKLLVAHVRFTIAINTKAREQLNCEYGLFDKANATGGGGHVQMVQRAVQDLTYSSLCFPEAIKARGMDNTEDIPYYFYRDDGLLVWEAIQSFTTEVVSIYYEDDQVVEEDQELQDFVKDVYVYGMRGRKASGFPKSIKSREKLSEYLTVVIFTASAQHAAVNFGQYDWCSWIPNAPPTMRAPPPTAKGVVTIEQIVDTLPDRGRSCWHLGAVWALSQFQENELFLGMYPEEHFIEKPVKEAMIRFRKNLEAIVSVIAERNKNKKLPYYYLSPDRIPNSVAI
Format: cell-based
Summary of the method: (§1)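 200-μL incubations held the 20000g supernatant of 1.5 million homogenized RBL-1 cells plus compound. Radiolabeled arachidonic acid started the reaction; acidification and ether extraction ended it. Product was resolved by TLC and counted by liquid scintillation, in triplicate. Inhibition was taken from the ratio of product formed with and without inhibitor.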

Compared with `CCCCCCCCCCCCOc1ccc2cc(C(=O)NO)ccc2c1`, `CCCCCCCCCOc1ccc2cc(C(=O)NO)ccc2c1` is higher in inhibition: 11% for the first, 33% for the second.

What follows are molecules tested against T2, Polyunsaturated fatty acid 5-lipoxygenase (Rattus norvegicus) (assay: Percent inhibition against RBL-1 5-LO in vitro at 100 uM).
Format: cell-based
Summary of the method: as §1

First: O=S(=O)(NO)c1ccc2ccccc2c1
Second: O=C(CO)c1ccc2ccccc2c1
The inhibition of the first is higher: 51% for the first, 15% for the second.

These molecules were tested against T2, Polyunsaturated fatty acid 5-lipoxygenase (Rattus norvegicus) (assay: Percent inhibition against RBL-1 5-LO in vitro at 30 uM).
Format: cell-based
Summary of the method: as §1

Going from `CN(O)S(=O)(=O)c1ccc2ccccc2c1` to `CONC(=O)c1ccc2ccccc2c1`, the inhibition falls from 6% to 0%.

Each molecule was assayed against T2, Polyunsaturated fatty acid 5-lipoxygenase (Rattus norvegicus) (assay: Percent inhibition against RBL-1 5-LO in vitro at 300 uM).
Format: cell-based
Summary of the method: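 20000g supernatant from 1.5 million homogenized RBL-1 cells, with test compound, in 200-μL incubations. Reactions were started with radiolabeled arachidonic acid and stopped by acidification and ether extraction. Products were separated from unconverted substrate by TLC and counted by liquid scintillation. Inhibition was taken from product formed with versus without inhibitor. Run in triplicate.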

First: O=C(O)c1ccc2ccccc2c1
Second: NC(=O)c1ccc2ccccc2c1
The inhibition of the first is lower: 0% for the first, 9% for the second.

Compared with `CO/C(=N\O)c1ccc2ccccc2c1`, `NNC(=O)c1ccc2ccccc2c1` is lower in inhibition: 74% for the first, 6% for the second.

Each molecule was assayed against T3, Polyunsaturated fatty acid 5-lipoxygenase (Rattus norvegicus, UniProt P12527) (assay: In vitro inhibitory activity against RBL-1 5-LO).
T3 sequence (P12527 whole entry): T2 sequence (whole entry)
Format: cell-based

Compared with `O=C(NO)c1ccc(Br)cc1`, `Cc1ccc(C(=O)NO)cc1` is 4.6-fold higher in IC50: 14 µM for the first, 65 µM for the second.

Compared with `O=C(NO)c1ccc(-c2ccc3ccccc3c2)cc1`, `O=C(NO)c1ccc(-c2cccc3ccccc23)cc1` is 1.8-fold lower in IC50: 0.33 µM for the first, 0.18 µM for the second.

`CCCCCCCOc1ccc2cc(C(=O)NO)ccc2c1` and `CCCCCCCCOc1ccc2cc(C(=O)NO)ccc2c1` are within 1.5-fold of each other in IC50: 6.5 µM for the first, 7.1 µM for the second.

`CC(C)N(O)C(=O)/C=C/c1ccc2ccccc2c1` and `CN(O)C(=O)/C=C/c1ccc2ccccc2c1` are within 1.5-fold of each other in IC50: 0.082 µM for the first, 0.1 µM for the second.

Going from `C/C(=C\C(=O)N(C)O)c1ccc2ccccc2c1` to `CN(O)C(=O)c1ccc2ccccc2c1`, the IC50 rises from 0.12 µM to 1.3 µM (11-fold). The first is the more potent here.

Compared with `COc1ccc2cc(C(=O)NO)ccc2c1`, `O=C(NO)c1ccc2ccccc2c1` is 1.7-fold higher in IC50: 8.2 µM for the first, 14 µM for the second. The first is the more potent here.

First: O=C(Cc1ccccc1)NO [PHENYLACETOHYDROXAMIC ACID]
Second: O=C(CCc1ccccc1)NO
The IC50 of the first is 3.4-fold higher: 300 µM for the first, 87 µM for the second. The second is the more potent here.

Compared with `C/C(=C\c1ccc2ccccc2c1)C(=O)N(C)O`, `O=C(/C=C/c1ccc2ccccc2c1)N(O)c1ccccc1` is 9-fold lower in IC50: 0.47 µM for the first, 0.052 µM for the second. The second is the more potent here.

Compared with `O=C(NO)c1ccccc1` [BENZOHYDROXAMATE], `O=C(/C=C\c1ccccc1)NO` is 3.5-fold lower in IC50: 110 µM for the first, 31 µM for the second.

Going from `O=C(NO)c1ccc(C(F)(F)F)cc1` to `Nc1ccc(C(=O)NO)cc1`, the IC50 rises from 27 µM to over 400 µM.

`O=C(Cc1ccc2ccccc2c1)NO` and `O=C(Cc1cccc2ccccc12)NO` are within 1.5-fold of each other in IC50: 19 µM for the first, 27 µM for the second.

First: Cc1cc(C)c(-c2ccc(C(=O)N(C)O)cc2)c(C)c1
Second: Cc1cc(C)c(-c2ccc(C(=O)NO)cc2)c(C)c1
The IC50 of the first is 4.5-fold lower: 0.064 µM for the first, 0.29 µM for the second. The first is the more potent here.

First: O=C(NO)c1ccc([N+](=O)[O-])cc1
Second: O=C(NO)c1ccc(I)cc1
The IC50 of the first is 1.5-fold higher: 23 µM for the first, 15 µM for the second.

First: O=C(C#Cc1ccccc1)NO
Second: O=C(/C=C/c1ccccc1)NO
The IC50 of the first is 3.8-fold higher: 46 µM for the first, 12 µM for the second. The second is the more potent here.

First: N#Cc1ccc(C(=O)NO)cc1
Second: O=C(NO)c1ccc(O)cc1
The IC50 of the first is 3.1-fold lower: 61 µM for the first, 190 µM for the second.

Compared with `Cc1cc(C)c(-c2ccc(/C=C/C(=O)N(C)O)cc2)c(C)c1`, `O=C(/C=C/c1ccc2ccccc2c1)N(O)C1CCCCC1` is 4.5-fold higher in IC50: 0.022 µM for the first, 0.1 µM for the second. The first is the more potent here.

First: O=C(CCCc1ccccc1)NO [PHENYLBUTYRYLHYDROXAMIC ACID]
Second: O=C(NO)c1cccc2ccccc12
The IC50 of the first is 1.6-fold lower: 27 µM for the first, 43 µM for the second. The first is the more potent here.

For `CCCCC/C=C\CCOc1ccc2cc(C(=O)NO)ccc2c1`, the IC50 was 2.9 µM.

The molecules below were run against T3, Polyunsaturated fatty acid 5-lipoxygenase (assay: Compound was tested for its inhibition activity against 5-LO of the whole cell in vitro in rat.).

Work on `O=C(NO)c1ccc(-c2ccccc2)cc1` yielded an IC50 of 3.3 µM.

What follows are molecules tested against T3, Polyunsaturated fatty acid 5-lipoxygenase (assay: Compound was tested for its inhibition activity against the 5-LO in isolated enzyme).
Summary of the method: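 5-LO from the 20000g supernatant of 1.5 million homogenized RBL-1 cells, in 200-μL incubations across a range of compound concentrations. Reaction started with radiolabeled arachidonic acid and stopped by acidification and ether extraction. Products were separated from substrate by TLC and counted by liquid scintillation, in triplicate.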

`O=C(NO)c1ccc(-c2ccccc2)cc1` gave an IC50 of 4 µM.

The molecules below were run against T2, Polyunsaturated fatty acid 5-lipoxygenase (Rattus norvegicus) (assay: Compound was tested for the percent of inhibition against 5-LO at 10 uM).
Summary of the method: as §1

For `O=C(NO)c1ccc(-c2ccccc2)cc1`, the inhibition was 86%.

What follows are molecules tested on Seed linoleate 15-lipoxygenase (Glycine max) (assay: Compound was tested for the percent of inhibition against soybean 15-LO (at 100 uM)).

`O=C(NO)c1ccc(-c2ccccc2)cc1` was tested, and the inhibition was 30%.

What follows are molecules tested against Prostaglandin G/H synthase 1 (Ovis aries) (UniProt P05979) (assay: Compound was tested for the percent of inhibition against sheep seminal vesicle cyclooxygenase at 100 uM).
Chain of Prostaglandin G/H synthase 1 (Ovis aries) (P05979 whole entry, looked up): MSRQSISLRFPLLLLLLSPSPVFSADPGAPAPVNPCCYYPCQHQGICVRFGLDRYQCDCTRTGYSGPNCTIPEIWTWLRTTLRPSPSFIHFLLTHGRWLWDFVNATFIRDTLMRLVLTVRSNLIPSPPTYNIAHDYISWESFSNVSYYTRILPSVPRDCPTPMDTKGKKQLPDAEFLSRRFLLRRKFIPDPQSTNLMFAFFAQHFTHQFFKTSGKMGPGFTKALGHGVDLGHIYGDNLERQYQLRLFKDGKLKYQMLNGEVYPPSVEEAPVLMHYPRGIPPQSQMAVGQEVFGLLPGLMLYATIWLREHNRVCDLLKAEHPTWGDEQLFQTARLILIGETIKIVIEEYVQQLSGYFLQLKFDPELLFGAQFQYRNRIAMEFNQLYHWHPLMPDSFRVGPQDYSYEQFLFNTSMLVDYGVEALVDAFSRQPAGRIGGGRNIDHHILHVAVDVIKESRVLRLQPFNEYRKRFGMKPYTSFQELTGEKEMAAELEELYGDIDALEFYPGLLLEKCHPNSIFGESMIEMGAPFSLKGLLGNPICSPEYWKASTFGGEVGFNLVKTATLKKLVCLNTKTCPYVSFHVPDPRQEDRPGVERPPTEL

For `O=C(NO)c1ccc(-c2ccccc2)cc1`, the inhibition was 50%.
